In the library only some 1.6% were active in any assay of this set; here they are far more common.
FLuc inh counter: Photinus pyralis luciferase inhibition counter-screen; 200,000 tested, 1.5% active; ATPLite firefly luciferase biochemical luminescence, 10 min; inhibition, % at 10 µM;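 active = inhibition above about 50% when tested at 10 µM, limit read from the data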
Target sequence (P08659 whole entry, looked up): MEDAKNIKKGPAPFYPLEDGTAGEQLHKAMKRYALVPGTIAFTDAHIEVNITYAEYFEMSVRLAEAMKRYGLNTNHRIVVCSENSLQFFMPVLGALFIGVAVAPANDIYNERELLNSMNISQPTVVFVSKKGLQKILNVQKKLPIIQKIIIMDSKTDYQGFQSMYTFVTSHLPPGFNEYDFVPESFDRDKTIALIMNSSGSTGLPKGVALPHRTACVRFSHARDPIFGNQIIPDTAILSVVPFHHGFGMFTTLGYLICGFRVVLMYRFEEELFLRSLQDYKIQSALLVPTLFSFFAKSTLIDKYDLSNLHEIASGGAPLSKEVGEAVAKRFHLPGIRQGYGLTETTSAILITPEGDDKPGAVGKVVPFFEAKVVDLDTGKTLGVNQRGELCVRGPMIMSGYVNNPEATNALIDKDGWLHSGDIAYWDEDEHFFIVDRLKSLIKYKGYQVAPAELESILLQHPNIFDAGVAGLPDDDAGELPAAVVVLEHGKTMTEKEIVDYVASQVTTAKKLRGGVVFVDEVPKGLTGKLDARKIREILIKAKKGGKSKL
FLuc act counter: firefly luciferase counter-screen for stimulation assays. ATPlite luciferase biochemical, luminescence, 10 min; 0 = ATP-free wells, 1 = DMSO control. activation factor at 10 µM. 200,000 tested, under 10 active;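 active = luciferase activation factor, scaled between plate controls, of at least 2 with compound at 10 µM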
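test system = cell-free luciferase reagent | medium = PBS as buffer for the ATP substrate | dosing = test compounds dosed from 2 mM stocks in 100% DMSO | incubation = 10 min at ambient temperature | detection = luminescence measurement of luciferase light output | benchmarks = low control with PBS replacing ATP, high control enzyme plus ATP without compound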
PPC-1+TRAIL kill: PPC-1 cancer cell killing with TRAIL present. PPC-1 cells + TRAIL, ATPLite viability luminescence. cell killing (% activity), % at 4 µM or 5 µM. 220,000 tested, 0.41% active;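 active = cell killing above 50% in the first pass at 4 µM, then a duplicate retest at 5 µM averaging 50% or more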;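 note: plate controls were cells with TRAIL plus DMSO for no effect and medium-only wells lacking cells for full effect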
C8 TRAIL sens: sensitizes caspase-8 expressing cells to TRAIL; inhibition (viability loss, TRAIL sensitization), % at 10 µM; NB7+C8 cells + TRAIL, ATPlite viability luminescence; 360,000 tested, 1% active;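 active = compounds causing at least 50% loss of cell viability in the single-dose screen, relative to plate controls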
PPC1 cytotox: PPC-1 cell cytotoxicity | cytotoxicity, % at 5 µM | shares compounds with PPC-1+TRAIL kill | 1,200 tested, 50% active | PPC-1 viability, ATPlite luminescence, overnight;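 active = reconfirmed compounds whose average cytotoxicity reaches 50% or more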;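 note: 0% = DMSO-treated cells and 100% = wells holding medium but no cells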
The depositor's hits bear a star; x = no result shown.

SMILES	FLuc inh counter	FLuc act counter	PPC-1+TRAIL kill	C8 TRAIL sens	PPC1 cytotox
O=C(Nc1nc2cc3c(cc2s1)OCO3)c1ccco1	x	x	68*	75*	72*
COc1ccc(Cl)cc1NC(=O)N1CCN(S(C)(=O)=O)CC1	-4	1	5	10	-9
CC(C)(C)C(=O)Nc1cccc(-c2nc3ccccc3c(=O)o2)c1	20	0.8	52*	59*	53*
NC(=O)c1ccsc1NC(=O)c1ccc(N2CCCC2=O)cc1	93*	0.1	77*	80*	74*
CCC(=O)N(C1=C(NC)C(=O)c2ccccc2C1=O)C(C)C	-3	1	50	37	x
Fc1ccc(-c2cnn3c(-c4cccs4)ccnc23)cc1	83*	0.2	59*	68*	53*
COc1cccc(C(=O)/C=C/Nc2cccc(O)c2)c1	96*	0	85*	82*	86*
CCS(=O)(=O)c1nc(S(=O)(=O)c2ccc(C)cc2)c(N2CCC3(CC2)OCCO3)s1	x	x	x	-21	x
C/C(=N/OCC(=O)Nc1ccc(C)cc1C)c1cccs1	-7	1.1	-12	3	2
C#CCOCCOCCOCCNc1nc(N2CCN(C(=O)[C@H](C(C)C)n3cc(CCO)nn3)CC2)nc(N2CCN(C(=O)[C@H]([C@@H](C)CC)n3cc(CCC(=O)O)nn3)CC2)n1	x	x	x	-20	x
O=C(Nc1ccccc1)Nc1cc(OCC(F)(F)F)cc(OCC(F)(F)F)c1	0	1	23	38	24
O=C(Nc1ccc(-c2nc3cccnc3s2)cc1)C1CCCO1 (configuration not stated)	91*	0.1	62*	-5	64*
Cc1ccc(C(=O)N(C)c2ccc(OCC(=O)N3c4ccc(C)cc4C4CN(C)CCC43)cc2)cc1 (configuration not stated)	88*	0.1	52*	52*	46
COc1ccccc1-n1c(C)cc(/C=C2/C(=N)N3C(=NC2=O)SN=C3S(C)(=O)=O)c1C	87*	0.1	47	58*	55*
COc1ccc(NC(=O)O/N=C/c2c(C)nn(C(C)(C)C)c2C)cc1	x	x	72*	27	74*
COc1cccc(C(=O)/C=C/Nc2ccc(NC(C)=O)cc2)c1	28	0.7	-5	5	x
CCOc1ccccc1C(=O)NN1C(=O)C2CCCCC2C1=O (configuration not stated)	-4	1	17	-9	x
Cc1ccc(-c2cc3c(N=O)c4ccccc4c-3n[nH]2)cc1	94*	0.1	95*	93*	94*
Cc1nc2ccc(S(=O)(=O)NCC(=O)Nc3cccc(F)c3)cc2s1	-1	1	14	-5	x
CCCCC[C@@H]1C=C(C(=O)O)[C@H](c2ccc3c(c2)OCO3)N1S(=O)(=O)c1ccc(C)cc1	x	x	x	-7	x
Brc1ccc(N=Nc2ccc3ccccc3n2)cc1	x	x	94*	92*	93*
Cc1cc(C(=O)Nc2ccc3c(c2)OCCO3)c2ccccc2n1	-5	1.1	-4	-13	x
COc1cc(SC)ccc1C(=O)Nc1ncc(C)s1	93*	0.1	73*	80*	76*
CCn1c(-c2cc(-c3ccc(OC(C)C)cc3)nc3ccccc23)n[nH]c1=S	72*	0.3	41	56*	34
CC(=O)Nc1ccc(NC2=C/C(=N/S(=O)(=O)c3cccs3)c3ccccc3C2=O)cc1	14	0.9	73*	84*	74*
SMILES	FLuc inh counter	FLuc act counter	PPC-1+TRAIL kill	C8 TRAIL sens	PPC1 cytotox
C=CCOc1ccc(C=CC(=O)c2c(O)c(OC)c(OC)c(OC)c2OC)cc1	x	x	x	-5	x
Cc1ccc(C(=O)NCCc2cccs2)cc1	89*	0.1	69*	78*	67*
CC(Oc1cccc(Cl)c1)C(=O)Nc1cc(=O)n(C)c(=O)n1C (configuration not stated)	-10	1.1	2	-15	-3
O=C(CCCCn1c(=O)c2ccccc2n(Cc2ccc(F)cc2)c1=O)NCc1ccco1	-4	1	-4	15	2
N#Cc1cccnc1N1CCN(C(=O)c2cccc3c2C(=O)c2ccc(-c4ccc(Cl)c(C(F)(F)F)c4)cc2S3(=O)=O)CC1	x	x	x	8	x
CCOc1cc(/C=N/NC(=O)COc2ccc(C)cc2)ccc1OC(=O)c1cccs1	-10	1.1	4	16	x
COc1ccc(NC(=O)C(OC(=O)Cn2cnc3c2c(=O)n(C)c(=O)n3C)c2ccccc2)cc1Cl (configuration not stated)	x	x	x	-8	x
O=C(NC1CCCCC1)C(c1cccnc1)N(C(=O)CCl)c1ccccc1Cl (configuration not stated)	-10	1.1	0	15	x
CN(C(=O)c1cccc(COc2ccc(Cl)cc2Cl)c1)c1ccccc1	-5	1.1	10	11	x
COc1ccc(NC(=O)CSc2nnc(-c3cccs3)n2N)cc1S(N)(=O)=O	x	x	x	-3	x
COc1ccc(-c2n(Cc3ccccc3)c3ccccc3[n+]2Cc2ccccc2)cc1	-1	1	8	25	5
COc1ccccc1C(CNC(=O)c1cccc(S(=O)(=O)NCc2ccccc2)c1)N(C)C (configuration not stated)	x	x	x	-1	x
O=C(Nc1ccc([N+](=O)[O-])cc1)C(=O)Nc1cccc(C(=O)O)c1	x	x	75*	86*	70*
O=C(O)c1ccccc1C(=O)c1cccc2ccccc12	x	x	x	-22	x
CCC1NC(=O)c2cccnc2-n2c1nc1cc(F)ccc1c2=O (configuration not stated)	x	x	x	-18	x
O=C(Nc1nc2ccccc2[nH]1)c1ccccc1	88*	0.1	62*	84*	60*
COc1cc(SC)ccc1C(=O)Nc1ccccn1	x	x	68*	77*	66*
O=C(Nc1sc2c(c1C(=O)O)CCCC2)c1cccs1	38	0.6	-26	8	x
COc1cccc(NC(=O)CN(C)C(=O)c2c(C)nn(CC(C)C)c2Cl)c1	x	x	x	-4	x
Oc1ccc2ccccc2c1N=Nc1ccc(F)cc1	x	x	5	19	x
O=C(Cc1ccc([N+](=O)[O-])cc1)N/N=C/c1ccccc1F	x	x	x	-6	x
C(=N\Nc1nc2ccccc2s1)/c1ccccn1	x	x	69*	x	73*
Cc1cc(NC(=O)c2ccc(S(=O)(=O)N(C)C)cc2)no1	-2	1	13	14	x
Cc1cccc(NC(=O)COc2coc(CN3CCN(c4ccccc4)CC3)cc2=O)c1C	x	x	x	12	x
CCc1cc(C(=O)NNC(=S)Nc2cccc(C)c2)cs1	51*	0.5	13	14	x
SMILES	FLuc inh counter	FLuc act counter	PPC-1+TRAIL kill	C8 TRAIL sens	PPC1 cytotox
COc1cccc(NC(=O)CN(C)C(=O)CSc2ccc3c(c2)OCCO3)c1	x	x	x	-10	x
Cc1nc2cc(NC(=O)Nc3nccs3)ccc2n1C	81*	0.2	54*	66*	51*
CS(=O)(=O)c1cccc(-c2nnc(NC(=O)C3=COCCO3)o2)c1	x	x	x	16	x
Clc1ccccc1CSc1nc2ccncc2[nH]1	90*	0.1	75*	76*	76*
COc1cccc(CSc2nc3ccncc3[nH]2)c1	x	x	83*	86*	81*
Cc1cc(NC(=O)CSC2=Nc3ccccc3C3=NC(Cc4ccccc4)C(=O)N23)n[nH]1 (configuration not stated)	-3	1	-6	-5	-2
CCN(CC)c1ccc(NC(=O)c2ccc(Br)o2)cc1	53*	0.5	-14	32	x
NS(=O)(=O)c1cccc(NC(=O)c2cc3ccccc3o2)c1	84*	0.2	35	63*	36
